DTT redox prof: compounds producing H2O2 with reducing agent – biochemical, NIH compound library profiling, artefact control for MLSCN library redox annotation, primary screen. activation, % at 10 µM. 0.03% of 200,000 active. DTT-dependent redox cycling H2O2, phenol red/HRP absorbance; 100% = 100 µM peroxide control, 0% = buffer;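 active = activation of at least 50% relative to the plate's high and low controls in the primary single-dose screen; inactive = activation below 50%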;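 note: compound incubated with DTT at 0.8 mM final as the reducing agent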
ROMK mod: ROMK potassium channel modulators, primary screen, cell-based, thallium flux, MLSMR library; ATP-sensitive inward rectifier potassium channel 1 (Homo sapiens), P48048; Tet-inducible ROMK, thallium flux fluorescence; actives lie on both sides; B-score at 10 µM; 2% of 130,000 active;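 active = signal ratio slope over the read window, or its plate-corrected B-score, at least 3 SD from the plate mean, either direction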;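 note: B-score of the F/F0 ratio slope over 7 to 12 s after thallium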
b-catenin transl: modulators of beta-catenin nuclear translocation, primary screen, imaging, HeLa cells, immunofluorescence, high-content. nuclear translocation activity, % at 5 µM. AID 1665, 2009. 0.3% of 190,000 active;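 active = nuclear translocation activity above 50% at 5 µM, with a well cell count of 50 or more; inconclusive = wells under 50 cells across six images, flagged as toxic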;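 note: per-cell ratio of nuclear to cytoplasmic median beta-catenin stain intensity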
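System: Human HeLa cells, endogenous beta-catenin | Compound dosing: 5 µM primary, 0.02–20 µM confirmation | Timing: 24 h compound exposure at 37°C, 5% CO2 | Measured by: Fluorescence imaging of beta-catenin antibody stain plus DAPI | Read-out basis: % activation of per-cell nuclear versus cytoplasmic median beta-catenin signal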
Cl transport mod: KCC2 cotransporter modulators, thallium flux, primary screen, cell-based, HEK293 KCC2, FluoZin-2 fluorescence, MLSMR | KCC2 cells, thallium flux FluoZin-2 fluorescence | B-score of Tl+ flux slope (higher = more flux/activation; lower = inhibition) at 10 µM | 2.2% of 190,000 active | AID 1456, 2008;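 active = thallium flux slope and its plate-corrected score both differing from the plate sample mean at a set confidence after two filtering rounds, in either direction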;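 note: slope of fluorescence scaled to starting intensity during 10 to 20 s after thallium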
MT stabilize HCS: microtubule stabilizers in HeLa cells, primary screen, imaging, high-content imaging; HeLa tubulin immunostaining HCS, 24 h; share of cells brighter than vehicle mean+2SD; % tubulin-high responders, % at 10 µM; 0.83% of 200,000 active;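 active = plate Z-score above 3 for both tubulin-high and condensed-nucleus cell shares, with cell loss under 80%, at 10 µM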;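 note: anti alpha tubulin signal scored within the nucleus-defined area of each cell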
KCC2 secondary: KCC2 modulators in sodium-free buffer, confirmation, cell-based, HEK293 KCC2, thallium flux, secondary assay | shares compounds with Cl transport mod | FluoZin2 fluorescence; hits give high values | normalised thallium flux (F/F0 slope) at 10 µM | 15% of 3,700 active | AID 1713, 2009;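 active = thallium flux slope above the same plate's solvent-only control mean plus 3 SD; inconclusive = the two replicate wells disagree; inactive = no significant difference from solvent-only control wells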
KCC2 bumet counter: thallium flux persisting under bumetanide in KCC2 cells, confirmation, counter-screen for KCC2 modulator project, cell-based, HEK293 KCC2, FluoZin2, secondary assay 3; normalized thallium flux at 10 µM; HEK293-KCC2 + bumetanide/ouabain; hits give high values; 49% of 3,700 active; shares compounds with Cl transport mod;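 active = thallium entry rate above the same plate's blocked-transporter control wells by more than 3 SD; inconclusive = the two repeat wells disagree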;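 note: raw slope of fluorescence over initial fluorescence between 10 and 20 s after thallium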
KCC2 sec2: KCC2 modulators without ouabain present, confirmation, cell-based, HEK293 KCC2, thallium flux, FluoZin2, secondary assay 2; 23% of 3,700 active; AID 1715, 2009; shares compounds with Cl transport mod; thallium flux FluoZin2 fluorescence; actives lie on both sides; F/F0 rise rate, 10–20 s post-thallium; normalized thallium flux at 10 µM;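 active = thallium flux slope more than 3 SD above or below the plate's solvent-only control mean, mostly below; inconclusive = the two repeat wells disagreed; inactive = no significant shift from solvent-only controls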
HEK counter1: thallium flux modulation in parental HEK cells, confirmation, counter-screen for KCC2 modulator project, cell-based, counterscreen 1 | shares compounds with Cl transport mod | 46% of 3,700 active | AID 1716, 2009 | thallium flux rate (normalised fluorescence) at 10 µM | HEK293 parental cells, thallium flux FluoZin2, ouabain; baseline-ratio fluorescence slope, 10–20 s after thallium;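 active = thallium flux rate significantly above the same plate's solvent-only control wells, beyond their mean plus 3 SD; inconclusive = the two replicate wells gave conflicting results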
KCC2 ouabain: KCC2 inhibitors and activators, ouabain retest, confirmation, HEK-KCC2 cells | shares compounds with Cl transport mod | HEK293-KCC2, thallium flux FluoZin2 fluorescence; bidirectional: low = inhibitor, high = activator | raw Tl+ flux slope (below DMSO = inhibition, above = activation) at 10 µM | 48% of 3,700 active | AID 1717, 2009;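 active = thallium flux slope beyond 3 SD from same-plate DMSO control mean in most replicates, usually higher, sometimes lower; inconclusive = repeat tests gave conflicting results; inactive = no significant difference from controls in most replicates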;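 note: slope of initial-normalized fluorescence between seconds 10 and 20 after thallium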
HEK counter2: native HEK Tl+ uptake effects, second counter-screen – HEK cells, counterscreen 2, counter-screen for KCC2 modulator project, confirmation; 33% of 3,700 active; shares compounds with Cl transport mod; thallium flux slope at 10 µM; AID 1718, 2009; HEK293 parental, thallium flux FluoZin-2 fluorescence slope;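 active = thallium flux slope above the same plate's solvent-control mean plus 3 SD in both duplicate wells; inconclusive = duplicate wells that disagreed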;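 note: run without ouabain in cells lacking the KCC2 cotransporter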
A number is an active result; . = inactive; ? = inconclusive; / = no result shown. Only some compounds are listed: those with a hit (about 3.7% of all), similar ones and a draw of the others.

SMILES | DTT redox prof | ROMK mod | b-catenin transl | Cl transport mod | MT stabilize HCS | KCC2 secondary | KCC2 bumet counter | KCC2 sec2 | HEK counter1 | KCC2 ouabain | HEK counter2
COc1ccc(/C=N/N2CCN(c3ccccc3OC)CC2)cc1OC | . | / | . | / | . | / | / | / | / | / | /
O=C(CSc1nnc(-c2ccc(C(F)(F)F)cn2)s1)c1ccccc1 | / | / | . | . | / | / | / | / | / | / | /
Cc1[nH]n(C(N)=S)c(=O)c1N=Nc1ccc(S(=O)(=O)N2CCCCCC2)cc1 | . | . | . | / | . | / | / | / | / | / | /
Cc1cc(=O)c2cc(C(=O)c3ccccc3)ccc2[nH]1 | / | / | . | / | / | / | / | / | / | / | /
CC(C)CC(c1nnnn1C1CCCC1)N1CCC(C(N)=O)CC1 (stereo not drawn) | . | . | . | 2.66 | . | . | . | . | . | . | .
CC(N)=Nc1ccc([N+](=O)[O-])cc1 | . | . | . | . | . | / | / | / | / | / | /
FC(F)Oc1ccc(NC(=S)NCc2cccnc2)cc1 | . | . | . | . | . | / | / | / | / | / | /
COc1ccc(-c2nnn(CC(=O)NCCc3ccc(OC)c(OC)c3)n2)cc1 | . | / | . | . | . | / | / | / | / | / | /
O=C(O)Cc1ccc(NC(=S)Nc2cccc(Cl)c2Cl)cc1 | . | . | . | 9.6 | . | . | 0.01 | . | 0.014 | ? | .
O=C(NC(=S)NCC1CCCO1)c1ccc(Br)o1 (stereo not drawn) | . | . | . | 51 | . | . | 0.049 | 0.045 | 0.037 | 0.043 | 0.032
O=C(Nc1ccc(-c2nc3ccccc3[nH]2)cc1)c1ccccc1NS(=O)(=O)c1ccc(F)cc1 | . | . | . | -4.6 | . | . | . | . | . | 0.015 | .
S=c1[nH]nc(COc2ccccc2)n1/N=C/C=C/c1ccco1 | / | . | . | 16.2 | / | . | 0.0498 | . | 0.0118 | 0.0282 | ?
Brc1ccc(N=C(c2ccccc2)c2ccncc2)cc1 | . | . | . | . | . | / | / | / | / | / | /
O=C(CSc1nnc(-c2ccco2)n1Cc1ccccc1)NCc1ccccc1 | . | . | . | . | . | / | / | / | / | / | /
O=C(Oc1ccc(C(=S)N2CCCCC2)cc1)c1ccccc1F | . | . | . | . | . | / | / | / | / | / | /
O=[N+]([O-])c1cccc(/C=N/n2c(COc3ccccc3)n[nH]c2=S)c1 | . | . | . | 59.1 | . | . | 0.15 | . | 0.0193 | 0.0589 | 0.0122
Cc1ccc2[nH]c(SCC(=O)N3CCOCC3)nc2c1C | . | . | . | / | . | . | . | . | . | . | .
Cc1[nH]n(-c2ccccc2)c(=O)c1C=NCC1CCCO1 (stereo not drawn) | . | . | . | . | . | / | / | / | / | / | /
